According to ChEMBL document CHEMBL3808334, “Synthesis and in vitro evaluation of novel triazine analogues as anticancer agents and their interaction studies with bovine serum albumin” (Eur J Med Chem, 2016):

How the values were obtained:
Type in all cases: functional
[1] = Growth inhibition of human OVCAR5 cells assessed as cell growth at 10^-7 M incubated for 48 hrs by sulforhodamine B assay; conditions: OVCAR-5, 48 h, read-out: Activity
[2] = test system: NCI-H460; test: Growth inhibition of human NCI-H460 cells assessed as cell growth at 10 uM incubated for 48 hrs by sulforhodamine B assay; conditions: NCI-H460, 48 h, read-out: Activity
[3] = test system: 786-0; test: Growth inhibition of human 786-0 cells assessed as cell growth at 10^-8 M incubated for 48 hrs by sulforhodamine B assay; conditions: 786-0, 48 h, read-out: Activity
How it was run: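 Five-dose assay: five concentrations from 10-fold or ½-log serial dilutions. Cells are plated at 5,000–40,000 per well according to doubling time, grown 24 h, then exposed 48 h at 37 °C, 5% CO₂. Fixed with cold 50% TCA (final addition) for 60 min at 4 °C and stained with 0.4% SRB in 1% acetic acid. Bound dye is solubilized in 10 mM Tris base and read at 515 nm. GI₅₀ is where [(Ti−Tz)/(C−Tz)]×100 = 50, with a time-zero plate as Tz.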

[4] = Growth inhibition of human SKOV3 cells assessed as cell growth at 10^-7 M incubated for 48 hrs by sulforhodamine B assay; conditions: SK-OV-3, 48 h, read-out: Activity
[5] = test system: KM12; test: Growth inhibition of human KM12 cells assessed as cell growth at 10^-7 M incubated for 48 hrs by sulforhodamine B assay; conditions: KM12, 48 h, read-out: Activity
[6] = test system: SK-MEL-5; test: Growth inhibition of human SK-MEL-5 cells incubated for 48 hrs by sulforhodamine B assay; conditions: SK-MEL-5, 48 h
How it was run: (§1)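 Cells were plated at 5,000–40,000 per well according to doubling time and preincubated 24 h at 37 °C in 5% CO2; time-zero plates were then TCA-fixed. Five concentrations (10-fold or ½-log dilutions, DMSO stock) were incubated 48 h. Cells were TCA-fixed, stained with 0.4% SRB and read at 515 nm. GI50 was taken where [(Ti−Tz)/(C−Tz)]×100 = 50.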

[7] = test system: HT-29; test: Growth inhibition of human HT-29 cells assessed as cell growth at 10^-6 M incubated for 48 hrs by sulforhodamine B assay; conditions: HT-29, 48 h, read-out: Activity
[8] = Growth inhibition of human OVCAR8 cells assessed as cell growth at 10^-4 M incubated for 48 hrs by sulforhodamine B assay; conditions: OVCAR-8, 48 h, read-out: Activity
[9] = test system: NCI/ADR-RES; test: Growth inhibition of human NCI/ADR-RES cells assessed as cell growth at 10^-6 M incubated for 48 hrs by sulforhodamine B assay; conditions: read-out: Activity
[10] = test system: KM12; test: Growth inhibition of human KM12 cells incubated for 48 hrs by sulforhodamine B assay; conditions: KM12, 48 h; how it was run: as §1
[11] = Growth inhibition of human HCC2998 cells assessed as cell growth at 10^-7 M incubated for 48 hrs by sulforhodamine B assay; conditions: HCC 2998, 48 h, read-out: Activity
How it was run: (§2)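 Cells seeded at 5,000–40,000/well according to doubling time and preincubated 24 h at 37 °C, 5% CO2. Time-zero plates were TCA-fixed. DMSO concentrate was diluted in medium with 50 µg/ml gentamicin to give five concentrations (10-fold or ½ log steps), then exposed 48 h. Cells were TCA-fixed, stained with 0.4% SRB and read at 515 nm. Percent growth was taken against time-zero and control; GI50, TGI and LC50 derived.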

[12] = Growth inhibition of human HOP62 cells assessed as cell growth at 10^-6 M incubated for 48 hrs by sulforhodamine B assay; conditions: HOP-62, 48 h, read-out: Activity
[13] = Growth inhibition of human OVCAR3 cells assessed as cell growth at 10^-8 M incubated for 48 hrs by sulforhodamine B assay; conditions: OVCAR-3, 48 h, read-out: Activity
[14] = test system: M14; test: Growth inhibition of human M14 cells assessed as cell growth at 10^-5 M incubated for 48 hrs by sulforhodamine B assay; conditions: M14, 48 h, read-out: Activity
[15] = Growth inhibition of human UACC257 cells assessed as cell growth at 10 uM incubated for 48 hrs by sulforhodamine B assay; conditions: UACC-257, 48 h, read-out: Activity
[16] = Growth inhibition of human HOP92 cells incubated for 48 hrs by sulforhodamine B assay; conditions: HOP-92, 48 h; how it was run: as §2
[17] = Growth inhibition of human HCC2998 cells incubated for 48 hrs by sulforhodamine B assay; conditions: HCC 2998, 48 h; how it was run: as §2
[18] = test system: KM12; test: Growth inhibition of human KM12 cells assessed as cell growth at 10 uM incubated for 48 hrs by sulforhodamine B assay; conditions: KM12, 48 h, read-out: Activity
[19] = Growth inhibition of human RPMI8226 cells incubated for 48 hrs by sulforhodamine B assay; conditions: RPMI-8226, 48 h; how it was run: as §1
[20] = test system: CCRF-CEM; test: Growth inhibition of human CCRF-CEM cells assessed as cell growth at 10^-4 M incubated for 48 hrs by sulforhodamine B assay; conditions: read-out: Activity
How it was run: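 Leukemia line in the five-dose format: five concentrations from 10-fold or ½-log serial dilutions. Plated at 5,000–40,000 cells per well, preincubated 24 h, then compound added for 48 h at 37 °C, 5% CO₂. Sulforhodamine B absorbance read at 515 nm. Growth is computed against time-zero (Tz) and control (C) readings; GI₅₀ is where [(Ti−Tz)/(C−Tz)]×100 = 50.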

[21] = Growth inhibition of human PC3 cells assessed as cell growth at 10 uM incubated for 48 hrs by sulforhodamine B assay; conditions: PC-3, 48 h, read-out: Activity
[22] = test system: MDA-MB-231; test: Growth inhibition of human MDA-MB-231 cells assessed as cell growth at 10^-6 M incubated for 48 hrs by sulforhodamine B assay; conditions: MDA-MB-231, 48 h, read-out: Activity
[23] = Growth inhibition of human LOXIMVI cells assessed as cell growth at 10^-5 M incubated for 48 hrs by sulforhodamine B assay; conditions: LOX IMVI, read-out: Activity
[24] = Growth inhibition of human DU145 cells assessed as cell growth at 10^-7 M incubated for 48 hrs by sulforhodamine B assay; conditions: DU-145, 48 h, read-out: Activity; how it was run: as §2
[25] = read-out: LC50 (the source's name)
[26] = read-out: pLC50 (the source's name) (converted)

SMILES: Clc1ccc(-c2nc(Nc3ccc(-c4nc5ccccc5[nH]4)cc3)nc(N3CCOCC3)n2)cc1
- growth at 0.1 µM [1]: 92%
- growth at 10 µM [2]: -80.3%
- growth at 0.01 µM [3]: 99%
- growth at 0.1 µM [4]: 99%
- growth at 0.1 µM [5]: 97%
- GI50 ([6]; read-out: GI50): 1690 nM
- CC50 [6, 25]: 5.79 µM
- TGI ([6]; read-out: TGI): 3.13 µM
- GI50 ([6]; read-out: pGI50 (converted)): 1700 nM
- CC50 [6, 26]: 5.75 µM
- TGI ([6]; read-out: pTGI (converted)): 3.16 µM
- growth at 1 µM [7]: -39%
- growth at 100 µM [8]: -79%
- growth at 1 µM [9]: 37%
- GI50 ([10]; read-out: GI50): 370 nM
- CC50 [10, 25]: 4.75 µM
- TGI ([10]; read-out: TGI): 1.41 µM
- GI50 ([10]; read-out: pGI50 (converted)): 372 nM
- CC50 [10, 26]: 4.79 µM
- TGI ([10]; read-out: pTGI (converted)): 1.41 µM
- growth at 0.1 µM [11]: 93%
- growth at 1 µM [12]: 72%
- growth at 0.01 µM [13]: 99%
- growth at 10 µM [14]: -85%
- growth at 10 µM [15]: -82.5%
- GI50 ([16]; read-out: GI50): 1300 nM
- LC50 (concentration killing 50% of starting cells) ([16]; read-out: LC50): 5.61 µM
- TGI ([16]; read-out: TGI): 2.7 µM
- GI50 ([16]; read-out: pGI50 (converted)): 1290 nM
- LC50 (concentration killing 50% of starting cells) ([16]; read-out: pLC50 (converted)): 5.62 µM
- TGI ([16]; read-out: pTGI (converted)): 2.69 µM
- GI50 ([17]; read-out: GI50): 358 nM
- GI50 ([17]; read-out: pGI50 (converted)): 355 nM
- growth at 10 µM [18]: -91.3%
- GI50 ([19]; read-out: GI50): 257 nM
- TGI ([19]; read-out: TGI): 0.682 µM
- GI50 ([19]; read-out: pGI50 (converted)): 257 nM
- TGI ([19]; read-out: pTGI (converted)): 0.676 µM
- growth at 100 µM [20]: -36%
- growth at 10 µM [21]: -93.5%
- growth at 1 µM [22]: -55%
- growth at 10 µM [23]: -70%
- growth at 0.1 µM [24]: 96%

SMILES: c1ccc2[nH]c(-c3ccc(Nc4nc(N5CCCCC5)nc(N5CCOCC5)n4)cc3)nc2c1
- growth at 0.1 µM [1]: 100%
- growth at 10 µM [2]: 0.81%
- growth at 0.01 µM [3]: 99%
- growth at 0.1 µM [4]: 101%
- growth at 0.1 µM [5]: 103%
- GI50 ([6]; read-out: GI50): 1780 nM
- CC50 [6, 25]: 6.11 µM
- TGI ([6]; read-out: TGI): 3.3 µM
- GI50 ([6]; read-out: pGI50 (converted)): 1780 nM
- CC50 [6, 26]: 6.17 µM
- TGI ([6]; read-out: pTGI (converted)): 3.31 µM
- growth at 1 µM [7]: 104%
- growth at 100 µM [8]: -49%
- growth at 1 µM [9]: 95%
- GI50 ([10]; read-out: GI50): 2850 nM
- CC50 [10, 25]: > 100 µM
- TGI ([10]; read-out: TGI): 9.54 µM
- GI50 ([10]; read-out: pGI50 (converted)): 2820 nM
- CC50 [10, 26]: > 100 µM
- TGI ([10]; read-out: pTGI (converted)): 9.55 µM
- growth at 0.1 µM [11]: 105%
- growth at 1 µM [12]: 90%
- growth at 0.01 µM [13]: 103%
- growth at 10 µM [14]: -45%
- growth at 10 µM [15]: -19.3%
- GI50 ([16]; read-out: GI50): 1990 nM
- LC50 (concentration killing 50% of starting cells) ([16]; read-out: LC50): 9.34 µM
- TGI ([16]; read-out: TGI): 4.32 µM
- GI50 ([16]; read-out: pGI50 (converted)): 2000 nM
- LC50 (concentration killing 50% of starting cells) ([16]; read-out: pLC50 (converted)): 9.33 µM
- TGI ([16]; read-out: pTGI (converted)): 4.37 µM
- GI50 ([17]; read-out: GI50): 3740 nM
- CC50 [17, 25]: > 100 µM
- TGI ([17]; read-out: TGI): > 100 µM
- GI50 ([17]; read-out: pGI50 (converted)): 3720 nM
- CC50 [17, 26]: > 100 µM
- TGI ([17]; read-out: pTGI (converted)): > 100 µM
- growth at 10 µM [18]: 14.3%
- GI50 ([19]; read-out: GI50): 2230 nM
- CC50 [19, 25]: > 100 µM
- TGI ([19]; read-out: TGI): 6.58 µM
- GI50 ([19]; read-out: pGI50 (converted)): 2240 nM
- CC50 [19, 26]: > 100 µM
- TGI ([19]; read-out: pTGI (converted)): 6.61 µM
- growth at 100 µM [20]: 5%
- growth at 10 µM [21]: 12.4%
- growth at 1 µM [22]: 92%
- growth at 10 µM [23]: -72%
- growth at 0.1 µM [24]: 104%
